In the library only some 3% were active in any assay of this set; here they are far more common.
NPY-Y1 PAM-ag – potentiates or activates human NPY-Y1 receptor; AID 1304; NPY-Y1 expressing cells, potentiator/agonist activation; P25929; 220,000 compounds, 0.37% hits; activation, % at 3.6 µM; in the data active = activation above about 33%, passing the limit was not always enough;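 also: cells stimulated with NPY at EC10 then isoproterenol at EC100; 0% = low agonist plus stimulus and 100% = saturating agonist plus stimulus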
Target sequence (P25929 whole entry, looked up): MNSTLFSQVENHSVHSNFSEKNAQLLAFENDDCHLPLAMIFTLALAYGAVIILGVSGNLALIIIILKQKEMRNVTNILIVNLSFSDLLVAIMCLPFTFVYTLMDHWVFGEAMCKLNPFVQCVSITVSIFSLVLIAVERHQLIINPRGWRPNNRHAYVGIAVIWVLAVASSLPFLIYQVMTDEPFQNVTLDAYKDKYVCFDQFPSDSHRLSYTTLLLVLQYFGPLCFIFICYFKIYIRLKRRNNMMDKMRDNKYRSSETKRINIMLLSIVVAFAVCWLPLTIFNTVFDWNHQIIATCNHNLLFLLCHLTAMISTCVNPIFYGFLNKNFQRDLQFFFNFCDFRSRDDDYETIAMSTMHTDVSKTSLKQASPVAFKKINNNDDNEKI
NPY-Y2 PAM-ag – human NPY-Y2 potentiation or agonism, primary screen | P49146 | cells expressing NPY-Y2, potentiator/agonist read-out | activation, % at 3.6 µM | 220,000 compounds, 0.45% hits; in the data active = activation above about 27%;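 also: cells stimulated with NPY near EC25 plus isoproterenol at EC100; 0% = vehicle plus submaximal agonist and 100% = vehicle plus saturating agonist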
Wee1 degr inh – blocks degradation of human Wee1 kinase; P30291; HeLa Luc-Wee1K328M stability, luciferase luminescence; 100% = proteasome inhibitor MG132 effect; reporter increase, % at 5 µM; 220,000 compounds, 1.2% hits;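 active = activation above the mean of all tested compounds plus 3 SD, set per screening run, cut at about 8.8% in these data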;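 also: cells exposed to compound for 20 h before luminescence read; 0% = DMSO alone and 100% = MG132 at 30 µM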
NPY Y2 blocker – antagonists of human neuropeptide Y receptor Y2 | P49146 | NPY-Y2 expressing cells, antagonist mode | inhibition, % at 2.7 µM | 140,000 compounds, 0.99% hits | AID 793; in the data active = inhibition above about 17%;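 also: 0% = vehicle with agonist challenge and 100% = reference antagonist with challenge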
NPY Y1 blocker – NPY-Y1 (human) receptor antagonism; HEK293-CNG Y1 cells, membrane potential fluorescence; NPY at EC95, then isoproterenol; 200,000 compounds, 1% hits; inhibition, % at 3.6 µM; AID 1040; P25929;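 active = inhibition above the campaign mean inhibition of all tested compounds plus 3 SD, cut at about 20% in these data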;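 also: 0% = DMSO wells given NPY plus isoproterenol and 100% = isoproterenol alone without NPY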
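Assay system: HEK293 Y1/CNG channel cell line; Doses: single compound dose of 3.6 µM, 0.4% DMSO; Timing: dye 3 h, compound 60 min room temperature, stimulation 45 min; Technique: Membrane-potential fluorescent dye readout; Measure: % inhibition of NPY effect.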
Hsp70 activator – switches on Hsp70 transcription | HeLa Hsp70 promoter luciferase reporter, luminescence; scaled: vehicle 0, proteasome-inhibitor control 100% | activation, % at 10 µM | 200,000 compounds, 0.04% hits;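 active = activation above the mean across all tested compounds plus 3 SD, cutoff set per campaign, cut at about 5.5% in these data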;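 also: 100% = MG132 at 30 µM as the positive control and 0% = DMSO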
* hit, by the source's call; nt = no result shown.

SMILES	NPY-Y1 PAM-ag	NPY-Y2 PAM-ag	Wee1 degr inh	NPY Y2 blocker	NPY Y1 blocker	Hsp70 activator
Cc1ccc2c(c1)sc1nc(=O)n(-c3ccccc3)c(=O)n12	-10	10	9.0*	nt	nt	nt
Cc1ccc(C(=O)COC(=O)c2ccc(O)cc2)cc1	-27	4	10*	nt	1	3
N#Cc1c(-c2ccccc2)c(-c2ccccc2)nn(CC(=O)NNC(=O)Nc2ccccc2)c1=O	38	8	1	0	-1	0
Cc1nc(C(=O)Nc2cc(Cl)ccc2Cl)nn1-c1cc(OC(C)C)c(Cl)cc1Cl	-15	-8	2	2	-1	0
O=C(CCSCCC(=O)Nc1c(F)c(F)c(F)c(F)c1F)Nc1c(F)c(F)c(F)c(F)c1F	-4	-1	-5	nt	-2	0
O=C(Nc1ccc2c(c1)OCO2)c1noc2c1CCCCC2	20	12	10*	4	2	0
CCn1c(COc2ccc(OC)cc2)nc2ccccc21	12	2	8.8*	4	2	0
CCCCc1ccc(/C=C2\C(=O)ON=C2c2ccccc2)s1	3	-5	5	3	0	0
COc1cc(/C=C2\CC/C(=C\c3cc(OC)c(OC)c(OC)c3)C2=O)cc(OC)c1OC	-30	9	4	-2	-1	0
COc1ccccc1NC(C#N)c1ccccc1OCc1ccccc1 (stereo not given)	8	6	11*	-1	-6	0
N#Cc1nc(COc2ccccc2Cl)oc1N1CCCC1	3	-7	-3	nt	9	0
Cc1cccc(/C(N)=N/OC(=O)COc2ccc(Cl)c(C)c2)c1	1	16	-1	11	-3	0
CC1(C)C2CCC1(C)C(NC1=NCCC1)C2 (stereo not given)	5	-10	1	2	-2	0
CC(C)(C)NCC(O)COCc1ccc(Cl)cc1 (stereo not given)	73*	68*	-2	0	-5	0
Cc1ccc2c(c1)N(CC(=O)OC(CC(C)C)C(=O)NC1CCCC1)C(=O)CO2 (stereo not given)	-24	-14	2	21*	33*	0
O=C(CSc1ncnc2ccccc12)NCc1ccc2c(c1)OCO2	-11	-14	-1	nt	-2	0
CCOc1ccc(N(C(=O)c2cnsn2)C(C(=O)NC2CCCCC2)c2ccncc2)cc1 (stereo not given)	-27	12	-2	20*	34*	0
CC(C)(C)NCC(O)COc1ccccc1C(C)(C)C (stereo not given)	108*	99*	2	4	-12	0
COCC(C)n1c(SCc2ccc(OC)c(F)c2)nc2ccccc2c1=O (stereo not given)	-4	-25	1	nt	17	0
CCCCn1ccnc1C(=O)c1ccc(S(=O)(=O)N2CCCC2)cc1	7	7	0	nt	nt	nt
Cn1c(=O)[nH]c(=O)c2c1nc(N1CCCCCC1)n2CCSc1nc2ccccc2[nH]1	4	-9	11*	0	0	0
Cc1ccccc1OCC(=O)N/N=C/c1cn(C)c2ccccc12	10	-3	1	nt	nt	nt
CCOC(=O)C1(Cc2ccc(OC)cc2)CCN(C(=O)CCn2ccc(C)n2)CC1	6	-4	8.8*	nt	1	0
CCCc1cc(-c2n[nH]c(=S)n2CC)cs1	-24	-15	2	nt	12	0
CC(C)OC(=O)Nc1ccc2c(c1)N(C(=O)N1CCN(C)CC1)c1ccccc1CC2	16	-10	11*	nt	nt	nt
SMILES	NPY-Y1 PAM-ag	NPY-Y2 PAM-ag	Wee1 degr inh	NPY Y2 blocker	NPY Y1 blocker	Hsp70 activator
COc1cc2c(cc1OC)C(=S)NC(C)(C)C2	103*	46*	1	8	-3	0
Cn1nnnc1SCC1=C(C(=O)O)N2C(=O)C(NC(=O)C3CC3c3ccccc3)C2SC1 (stereo not given)	15	-1	11*	nt	-2	0
O=C(Nc1cccs1)Nc1ccc(F)cc1F	12	12	9.0*	3	3	0
CN(CCNC(=O)CN1C(=O)CSc2ccc(S(=O)(=O)N3CCCC3)cc21)Cc1ccccc1	-12	-11	10*	nt	6	0
COc1ccc(CN(C(C)=O)c2cccc(C)c2C)cc1	-28	-7	7	5	7	0
O=C(Nc1ccccc1N1CCN(C(=O)c2ccccc2)CC1)c1ccc(Cl)cc1	-36	-16	2	nt	16	0
COc1ccccc1-c1cc(C(=O)N/N=C/c2cccs2)c2ccccc2n1	5	9	10*	7	2	-1
COc1ccc(-c2noc(-c3ccccc3C(=O)Nc3cccnc3)n2)cc1	-5	-16	0	3	-1	0
O=[N+]([O-])c1ccc(N2CCN(C(=S)Nc3ccc(F)cc3F)CC2)cc1	10	-12	9.2*	nt	-2	0
CCOc1cc(C(=O)Nn2cnnc2)cc(OCC)c1OCC	2	-1	8.9*	nt	0	1
CC(C)(C)c1ccc(CN2C3=NCCCN3c3ccccc32)cc1	-63	-35	-3	20*	25*	0
CC(C)CNC(=O)NC(=O)COc1ncnc2sccc12	10	3	9.4*	-1	3	0
O=C1C(Nc2ccc(O)cc2)=C/C(=N/S(=O)(=O)c2cccs2)c2ccccc21	70*	68*	-2	nt	-21	0
COc1ccccc1C(=O)Nc1ccc(C2=NNC(=O)CC2C)cc1 (stereo not given)	-77	-17	5	72*	96*	0
CCC[N+](CC#Cc1ccccc1)(CCC)CC(=O)c1ccc(Cl)cc1	1	3	-2	19*	29*	0
Cc1ccc(CN(Cc2cc3cccc(C)c3[nH]c2=O)C(=S)NCCCN(C)C)cc1	-45	-30	-2	nt	10	0
COc1ccc(NC2=C(NCCO)C(=O)c3ccccc3C2=O)cc1	-12	-14	3	-1	-2	0
O=C(/C=C/c1ccc(Br)o1)Nc1nccs1	2	0	1	nt	4	0
O=S(=O)(Nc1ccc(N=Nc2ccc(O)c3ccccc23)cc1)c1ccccc1	73*	62*	-1	-8	-13	0
COc1cccc(OC)c1OCCOc1ccccc1OC(C)C	-4	5	2	5	2	0
CCOc1ccc(-n2ccnc2SCC(=O)Nc2cc(C)on2)cc1	9	-4	-5	nt	-6	0
COc1ccc([C@H]2[C@H](C(=O)C(C)(C)C)N3N=Cc4ccccc4C3[C@]23N=C(c2ccccc2)OC3=O)cc1 (stereo not given in full)	13	6	-1	1	27*	0
